High-throughput results from PubChem.
Hits are enriched below; roughly 1.7% of the tested compounds scored in any of these assays.
HNF4A DNA FP – change in binding of human HNF4A to DNA, primary screen, biochemical, fluorescence polarization, FITC-DNA; Hepatocyte nuclear factor 4-alpha (Homo sapiens), P41235; 1 h; activity change, % at 10 µM; hit rate 0.3% among 360,000; in the data active means activity change above about 30%, passing the limit was not always enough
CSN inh – inhibitors of CSN-mediated cullin deneddylation, primary screen, biochemical, fluorescence polarization, uHTS. COP9 signalosome complex subunit 5 (Homo sapiens), Q92905. Purified CSN, SCF-Nedd8-OG deneddylation. inhibition, % at 12.5 µM. hit rate 0.38% among 360,000. AID 651999, 2013;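 active means pattern-corrected inhibition above about 35%, with an unprinted fluorescence ratio check between 0.5 and 1.5, limit read from the data, passing the limit was not always enough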
Target sequence (Q92905 whole entry, looked up, one chain of several): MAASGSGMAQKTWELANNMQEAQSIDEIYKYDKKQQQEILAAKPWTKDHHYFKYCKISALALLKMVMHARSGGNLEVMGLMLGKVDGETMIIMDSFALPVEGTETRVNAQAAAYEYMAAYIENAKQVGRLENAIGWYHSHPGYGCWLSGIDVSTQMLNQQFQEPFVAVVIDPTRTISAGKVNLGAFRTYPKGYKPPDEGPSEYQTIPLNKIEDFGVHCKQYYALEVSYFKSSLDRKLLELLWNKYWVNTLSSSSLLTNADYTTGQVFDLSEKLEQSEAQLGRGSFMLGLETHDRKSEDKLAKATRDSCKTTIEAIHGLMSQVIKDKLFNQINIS
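Material: human Csn5 produced in HEK293T cells; Input: enzyme 0.24 nM; Reagent: SCFSkp2-Nedd8OG substrate at 10 nM final; Dosing: 12.5 µM compound; Incubation: 90 min reaction at room temperature; Detection: fluorescence polarization of the substrate; Evaluation: % inhibition of substrate cleavage by Csn5; Control set: substrate-only high control, full reaction low control.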
TbMetRS inhib – T. brucei MetRS inhibitors, primary screen, biochemical, luminescence. purified T. brucei MetRS, ATP depletion, Kinase-Glo luminescence. inhibition, % at 11.9 µM. hit rate 0.4% among 360,000. AID 624268, 2012;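 active means inhibition above a per-plate cutoff of the control wells' mean inhibition plus 3 SD, cut at about 5.5% in these data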
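System: purified T. brucei MetRS enzyme / Detection: Kinase-Glo luciferase luminescence reporting remaining unconsumed ATP / Medium: HEPES buffer with MgCl2, KCl, DTT, spermine, BSA, pyrophosphatase / Replication: singlicate, one well per compound / Evaluation: percent inhibition relative to median high and low control wells / Schedule: 2 h aminoacylation at 25 °C after 15 min preincubation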
TPT1 inhibitor – Candida albicans TPT1 enzyme inhibitors, primary screen, biochemical, fluorescence polarization; inhibition, % at 5 µM; recombinant caTPT1, FP RNA substrate dephosphorylation; hit rate 0.81% among 300,000; tRNA 2'-phosphotransferase TPT1 (Candida albicans SC5314);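 active means inhibition above the mean of all tested compounds plus 3 SD, set per screening campaign, cut at about 24% in these data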
IDE cell activ – human IDE activators in live cells, primary screen, fluorescence polarization, HEK cells, FAbeta-B substrate; FAbeta-B cleavage; 0% vehicle, 100% cell-free pure enzyme wells; AID 493087, 2011; Insulin-degrading enzyme (Homo sapiens), P14735; hit rate 0.073% among 340,000; activation, % at 5.96 µM;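 active means activation above the mean of all tested compounds plus 3 SD, set per screening campaign, cut at about 17% in these data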
IDE inh – human IDE inhibitors in live cells, primary screen, fluorescence polarization, HEK cells, FAbetaB substrate | FAbetaB cleavage | inhibition, % at 5.59 µM | hit rate 0.41% among 320,000 | AID 434962, 2010;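 active means percent inhibition above the average of all tested compounds plus 3 SD, set per screening campaign, cut at about 16% in these data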;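 further: IDE supplied by intact live HEK cells; FP after avidin binding of uncleaved biotin substrate so inhibition keeps polarization high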
IDE inh confirm – human IDE inhibitors in live cells, confirmation, fluorescence polarization, HEK cells, FAbetaB substrate. shares compounds with IDE inh. hit rate 51% among 1,200. inhibition, % at 5.59 µM. FAbetaB cleavage;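 active means mean inhibition across triplicate wells above the cutoff set by the earlier primary insulin-degrading enzyme screen, cut at about 16% in these data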
HEK293 tox – cytotoxicity in HEK cells, cytotoxicity control for IDE inhibitor project, cell-based, luminescence | hit rate 28% among 1,200 | HEK293 cytotoxicity, ATP luminescence | inhibition, % at 5.59 µM | shares compounds with IDE inh | AID 449730, 2010; in the data active means inhibition above about 22%
A number is an active result; n = inactive; x = no result shown.

SMILES | HNF4A DNA FP | CSN inh | TbMetRS inhib | TPT1 inhibitor | IDE cell activ | IDE inh | IDE inh confirm | HEK293 tox
NC(=O)N/N=C/c1sc(N2CCCCC2)nc1-c1cccs1 | n | n | n | n | n | n | x | x
CCCOC(=O)c1cc(-c2ccc(C=O)o2)ccc1Cl | n | n | n | n | n | n | x | x
COc1ccc(C2C=C(Nc3ccccc3)C(=O)N2c2ccccc2)cc1OC (stereo not given) | n | n | n | n | n | 17 | n | 23
CN(CC(=O)Nc1ccc(Cl)cc1)CC(=O)Nc1sc2c(c1C(N)=O)CCC2 | n | n | n | x | x | x | x | x
NC(=O)CSc1nc2ccccc2c(=O)n1-c1ccccc1 | n | n | n | n | n | n | x | x
Cc1cccc(N2CCN(C(=O)CSCc3c(C)noc3C)CC2)c1C | n | n | n | n | n | 17 | n | 65
COc1ccc(N2CCN(c3nc4c(c(=O)n(C)c(=O)n4C)n3Cc3ccccc3)CC2)cc1 | n | n | n | n | n | 20 | n | n
COc1ccccc1C(=O)NCC(=O)OCC(=O)c1ccc2c(c1)-c1ccccc1C2 | n | n | n | n | n | 22 | n | n
CCC(C)[C@H]1COCCS(=O)(=O)N1Cc1ccccc1 (stereo not given in full) | n | n | n | n | n | n | x | x
CCOC(=O)N1CCc2c(sc3c2C(=O)NC(c2ccccc2)N3)C1 (stereo not given) | n | n | n | n | n | n | x | x
CC1(C)CC(=O)C2=C(C1)OC(=O)CC2c1cccs1 (stereo not given) | n | n | n | n | n | n | x | x
O=c1cc(CNc2cc(Cl)ccc2Cl)nc2sccn12 | n | n | n | n | n | 17 | n | n
Nc1ccccc1Sc1nc2ccccc2[nH]1 | n | n | n | n | n | 16 | n | n
CS(=O)(=O)c1ccc2nc(NC(=O)Nc3ccc(Cl)cc3)sc2c1 | n | n | n | n | n | n | x | x
Cc1oc2c(C)c3oc(=O)c(CCC(=O)N4C[C@H]5C[C@@H](C4)c4cccc(=O)n4C5)c(C)c3cc2c1C | n | n | n | n | n | n | x | x
COc1ccc(CNC(=O)COC(=O)c2ccc(F)c(S(=O)(=O)N3CCOCC3)c2)cc1 | n | n | n | x | n | 17 | n | n
CC(C)C(=O)N(c1ccc2oc(=O)sc2c1)S(=O)(=O)c1ccccc1 | n | n | n | n | n | 25 | n | n
Cc1nc2ccc(NC(=O)c3ccc(Cl)c(S(=O)(=O)N(C)c4ccccc4)c3)cc2s1 | n | n | n | n | n | 26 | n | 54
COc1cc(/C=C2/SC(=Nc3ccc(O)cc3)NC2=O)ccc1O | n | n | n | n | n | 35.4 | 59.5 | 59.4
Cc1ccc2c(c1)CCCN2S(=O)(=O)c1cccc(C(=O)Nc2ccccc2C(=O)O)c1 | n | n | n | n | n | 41 | 23 | 26
Cc1cccc(C(=O)Nc2ccnc(-c3ccncc3)n2)c1 | n | n | n | n | n | 51 | 27 | n
COc1cc(/C=C2/SC(=S)N(CC(=O)O)C2=O)ccc1OC(=O)c1ccco1 | n | n | n | n | n | 26 | 90 | n
COc1cccc2c1C(=O)c1c(O)c3c(c(O)c1C2=O)C[C@@](O)(C(=O)CO)C[C@@H]3O[C@H]1C[C@H](N)[C@@H](O)[C@H](C)O1 | n | n | n | n | n | n | x | x
CCc1ccc(C(=O)/C=C2\Sc3ccccc3NC2=O)cc1 | n | n | n | n | n | 18 | n | n
CC(=O)N(c1ccc2oc(=O)sc2c1)S(=O)(=O)c1ccccc1 | n | n | n | n | n | 23 | n | n
C=CCNC(=S)N1CCN(C2CCCCC2)CC1 | n | n | n | n | n | n | x | x
